Data taken from ChEMBL document CHEMBL4616704, “Discovery of an Atropisomeric PI3Kβ Selective Inhibitor through Optimization of the Hinge Binding Motif” (ACS Med Chem Lett, 2020).

Assays:
[1] = MRT in cynomolgus monkey at 1 mg/kg administered as iv infusion for 30 mins and measured after 24 hrs by ESI-LC/MS/MS analysis; assay type: ADME, organism-based, Macaca fascicularis; conditions: in vivo
[2] = Ocular toxicity in Beagle dog assessed as irreversible damage by measuring decrease in electroretinography response at 10 to 100 mg/kg/day administered for 7 days measured on day 6 by ERG and OCT analysis; assay type: organism-based, Canis lupus familiaris; conditions: in vivo, 168 h
[3] = Ocular toxicity in Beagle dog assessed as irreversible damage by measuring choroidal inflammation at 10 to 100 mg/kg/day administered for 7 days measured on day 6 by ERG and OCT analysis; assay type: organism-based, Canis lupus familiaris; conditions: in vivo, 168 h
[4] = Protein binding in cynomolgus monkey plasma at 1 mg/kg administered as iv infusion for 30 mins and measured after 24 hrs by ESI-LC/MS/MS analysis; assay type: ADME, organism-based, Macaca fascicularis; conditions: read-out: PPB (converted)
[5] = Ocular toxicity in Beagle dog assessed as irreversible damage by measuring retinal detachment at 10 to 100 mg/kg/day administered for 7 days by microscopic analysis; assay type: organism-based, Canis lupus familiaris; conditions: in vivo, 168 h
[6] = Clearance in cynomolgus monkey at 1 mg/kg administered as iv infusion for 30 mins and measured after 24 hrs by ESI-LC/MS/MS analysis; assay type: ADME, organism-based, Macaca fascicularis; conditions: in vivo
Cytochrome P450 3A4 = Cytochrome P450 3A4 (Homo sapiens, UniProt P08684); test: Inhibition of human CYP3A4; assay type: ADME
Sequence of Cytochrome P450 3A4 (P08684 whole entry, the tested form may be a part): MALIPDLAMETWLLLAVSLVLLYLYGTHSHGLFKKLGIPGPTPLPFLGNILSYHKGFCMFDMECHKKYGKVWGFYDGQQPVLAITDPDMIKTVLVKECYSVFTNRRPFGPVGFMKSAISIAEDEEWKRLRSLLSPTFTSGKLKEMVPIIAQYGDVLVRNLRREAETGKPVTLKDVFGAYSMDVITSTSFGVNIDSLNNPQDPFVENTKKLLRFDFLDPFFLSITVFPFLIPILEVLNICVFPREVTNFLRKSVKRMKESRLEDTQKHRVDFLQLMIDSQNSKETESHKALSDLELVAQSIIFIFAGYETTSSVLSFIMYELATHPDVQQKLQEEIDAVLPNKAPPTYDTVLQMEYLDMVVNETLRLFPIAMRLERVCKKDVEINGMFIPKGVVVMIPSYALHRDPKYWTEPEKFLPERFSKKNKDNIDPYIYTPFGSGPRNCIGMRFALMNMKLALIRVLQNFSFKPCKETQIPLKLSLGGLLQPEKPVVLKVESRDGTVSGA

[7] = Volume of distribution at steady state in Sprague-Dawley rat at 1 mg/kg administered as iv infusion for 30 mins and measured after 24 hrs by ESI-LC/MS/MS analysis; assay type: ADME, organism-based; conditions: in vivo, read-out: Vdss
[8] = Apparent permeability across apical to basolateral side in human Caco2 cells at 10 uM after 1 to 2 hrs by LC/MS/MS analysis; assay type: ADME, cell-based; conditions: Caco-2
[9] = Clearance in human hepatocytes at 1 uM measured up to 250 mins by UHPLC-HRMS analysis; assay type: ADME, cell-based, Hepatocyte
[10] = Protein binding in Sprague-Dawley rat plasma at 1 mg/kg administered as iv infusion for 30 mins and measured after 24 hrs by ESI-LC/MS/MS analysis; assay type: ADME, organism-based; conditions: read-out: PPB (converted)
[11] = MRT in Sprague-Dawley rat at 1 mg/kg administered as iv infusion for 30 mins and measured after 24 hrs by ESI-LC/MS/MS analysis; assay type: ADME, organism-based; conditions: in vivo
[12] = Genotoxicity in Salmonella typhimurium by Ames test; assay type: toxicity; conditions: salmonella enterica subsp. enterica serovar typhimurium
[13] = Ocular toxicity in Beagle dog assessed as irreversible damage by measuring red conjuctiva at 10 to 40 mg/kg/day administered for 7 days and measured from day 4 to day 7; assay type: organism-based, Canis lupus familiaris; conditions: in vivo, 168 h
[14] = Clearance in Beagle dog at 1 mg/kg administered as iv infusion for 30 mins and measured after 24 hrs by ESI-LC/MS/MS analysis; assay type: ADME, organism-based, Canis lupus familiaris; conditions: in vivo
[15] = Volume of distribution at steady state in cynomolgus monkey at 1 mg/kg administered as iv infusion for 30 mins and measured after 24 hrs by ESI-LC/MS/MS analysis; assay type: ADME, organism-based, Macaca fascicularis; conditions: in vivo, read-out: Vdss
[16] = Clearance in Sprague-Dawley rat at 1 mg/kg administered as iv infusion for 30 mins and measured after 24 hrs by ESI-LC/MS/MS analysis; assay type: ADME, organism-based; conditions: in vivo
[17] = Apparent permeability across basolateral to apical side in human Caco2 cells at 10 uM after 1 to 2 hrs by LC/MS/MS analysis; assay type: ADME, cell-based; conditions: Caco-2
[18] = molecular target: T1, Phosphatidylinositol 4,5-bisphosphate 3-kinase catalytic subunit beta isoform (Homo sapiens, UniProt P42338); test: Inhibition of PI3Kbeta in PTEN-deficient human ZR-75-1 cells assessed as reduction in AKT phosphorylation at Ser473 residue after 2 hrs by mesoscale assay; assay type: cell-based
T1 sequence (P42338 whole entry, canonical isoform): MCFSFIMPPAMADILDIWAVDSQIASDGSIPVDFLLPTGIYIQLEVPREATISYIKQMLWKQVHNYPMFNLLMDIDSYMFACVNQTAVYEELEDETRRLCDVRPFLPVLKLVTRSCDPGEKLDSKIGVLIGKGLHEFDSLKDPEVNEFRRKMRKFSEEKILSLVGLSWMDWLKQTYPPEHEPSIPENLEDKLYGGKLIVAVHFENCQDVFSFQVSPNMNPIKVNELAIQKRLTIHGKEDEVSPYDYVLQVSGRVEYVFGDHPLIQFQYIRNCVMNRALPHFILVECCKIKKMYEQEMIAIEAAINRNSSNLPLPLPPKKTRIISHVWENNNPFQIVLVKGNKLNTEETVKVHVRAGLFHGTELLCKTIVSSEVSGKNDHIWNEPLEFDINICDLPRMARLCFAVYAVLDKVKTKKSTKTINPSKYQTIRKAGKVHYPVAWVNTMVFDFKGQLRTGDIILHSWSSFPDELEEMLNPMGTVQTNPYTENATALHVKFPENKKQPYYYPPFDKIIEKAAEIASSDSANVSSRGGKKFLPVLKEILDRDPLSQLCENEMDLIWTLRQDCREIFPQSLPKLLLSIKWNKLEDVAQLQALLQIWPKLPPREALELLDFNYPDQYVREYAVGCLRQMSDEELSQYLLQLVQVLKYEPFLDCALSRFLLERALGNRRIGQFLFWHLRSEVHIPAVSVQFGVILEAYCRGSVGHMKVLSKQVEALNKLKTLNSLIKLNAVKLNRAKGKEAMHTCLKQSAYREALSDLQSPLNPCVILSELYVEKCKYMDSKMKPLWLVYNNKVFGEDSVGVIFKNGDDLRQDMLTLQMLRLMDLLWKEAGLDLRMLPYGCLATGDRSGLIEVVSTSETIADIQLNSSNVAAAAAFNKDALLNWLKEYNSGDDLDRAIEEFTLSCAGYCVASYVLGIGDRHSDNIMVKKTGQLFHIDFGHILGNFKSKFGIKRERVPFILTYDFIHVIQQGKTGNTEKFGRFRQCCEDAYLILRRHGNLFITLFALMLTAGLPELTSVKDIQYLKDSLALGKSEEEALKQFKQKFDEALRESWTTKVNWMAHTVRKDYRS
Summary of the method: (§1)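 Cellular readout: pAKT1 Ser473 normalized to total AKT1, expressed as units pAKT1 Ser473 per nanogram total AKT1; cells treated under serum-free conditions.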

[19] = Terminal half life in rhesus monkey at 1 mg/kg administered as iv infusion for 30 mins and measured after 24 hrs by ESI-LC/MS/MS analysis; assay type: ADME, organism-based, Macaca mulatta; conditions: in vivo, read-out: beta t1/2 (converted)
[20] = molecular target: T1, Phosphatidylinositol 4,5-bisphosphate 3-kinase catalytic subunit beta isoform; test: Inhibition of PI3Kbeta in PTEN-deficient human LNCaP C4-2 cells assessed as reduction in AKT phosphorylation at Ser473 residue after 2 hrs by mesoscale assay; assay type: cell-based; summary of the method: as §1
[21] = Terminal half life in Sprague-Dawley rat at 1 mg/kg administered as iv infusion for 30 mins and measured after 24 hrs by ESI-LC/MS/MS analysis; assay type: ADME, organism-based; conditions: in vivo, read-out: beta t1/2 (converted)
[22] = Oral bioavailability in cynomolgus monkey at 5 mg/kg dosed via gavage after 24 hrs by ESI-LC/MS/MS analysis; assay type: ADME, organism-based, Macaca fascicularis; conditions: in vivo
[23] = MRT in Beagle dog at 1 mg/kg administered as iv infusion for 30 mins and measured after 24 hrs by ESI-LC/MS/MS analysis; assay type: ADME, organism-based, Canis lupus familiaris; conditions: in vivo
[24] = Ocular toxicity in Beagle dog assessed as irreversible damage by measuring retinal necrosis at 10 to 100 mg/kg/day administered for 7 days by microscopic analysis; assay type: organism-based, Canis lupus familiaris; conditions: in vivo, 168 h
[25] = molecular target: T1, Phosphatidylinositol 4,5-bisphosphate 3-kinase catalytic subunit beta isoform; test: Inhibition of PI3Kbeta in PTEN-deficient human PC3 cells assessed as reduction in AKT phosphorylation at Ser473 residue after 2 hrs by mesoscale assay; assay type: cell-based, PC-3; summary of the method: as §1
[26] = Terminal half life in Beagle dog at 1 mg/kg administered as iv infusion for 30 mins and measured after 24 hrs by ESI-LC/MS/MS analysis; assay type: ADME, organism-based, Canis lupus familiaris; conditions: in vivo, read-out: beta t1/2 (converted)
[27] = Protein binding in Beagle dog plasma at 1 mg/kg administered as iv infusion for 30 mins and measured after 24 hrs by ESI-LC/MS/MS analysis; assay type: ADME, organism-based, Canis lupus familiaris; conditions: read-out: PPB (converted)
CYP450 = CYP450 (Homo sapiens, UniProt P04798+P05177+P05181+P08684+P10632+P10635+P11509+P11712+P13584+P20813+P20815+P20853+P24462+P24903+P33260+P33261+P51589+P78329+P98187+Q02928+Q08477+Q16678+Q16696+Q5TCH4+Q6VVX0+Q7Z449+Q8TAV3+Q96SQ9+Q9HB55); test: Inhibition of human CYP450; assay type: ADME, protein assay
Summary of the method: (§2)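 Binding-assay format used to measure inhibition of major human CYP450 enzymes and hERG.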

[28] = Ocular toxicity in Beagle dog assessed as irreversible damage by measuring dilated pupils at 10 to 40 mg/kg/day administered for 7 days and measured from day 4 to day 7; assay type: organism-based, Canis lupus familiaris; conditions: in vivo, 168 h
[29] = molecular target: Phosphatidylinositol 4,5-bisphosphate 3-kinase catalytic subunit gamma isoform (Homo sapiens, UniProt P48736); test: Inhibition of human full length p110gamma using PIP2 as substrate after 30 mins in presence of ATP at 2xKm concentration by TR-FRET assay
Sequence of Phosphatidylinositol 4,5-bisphosphate 3-kinase catalytic subunit gamma isoform (P48736 whole entry, canonical isoform): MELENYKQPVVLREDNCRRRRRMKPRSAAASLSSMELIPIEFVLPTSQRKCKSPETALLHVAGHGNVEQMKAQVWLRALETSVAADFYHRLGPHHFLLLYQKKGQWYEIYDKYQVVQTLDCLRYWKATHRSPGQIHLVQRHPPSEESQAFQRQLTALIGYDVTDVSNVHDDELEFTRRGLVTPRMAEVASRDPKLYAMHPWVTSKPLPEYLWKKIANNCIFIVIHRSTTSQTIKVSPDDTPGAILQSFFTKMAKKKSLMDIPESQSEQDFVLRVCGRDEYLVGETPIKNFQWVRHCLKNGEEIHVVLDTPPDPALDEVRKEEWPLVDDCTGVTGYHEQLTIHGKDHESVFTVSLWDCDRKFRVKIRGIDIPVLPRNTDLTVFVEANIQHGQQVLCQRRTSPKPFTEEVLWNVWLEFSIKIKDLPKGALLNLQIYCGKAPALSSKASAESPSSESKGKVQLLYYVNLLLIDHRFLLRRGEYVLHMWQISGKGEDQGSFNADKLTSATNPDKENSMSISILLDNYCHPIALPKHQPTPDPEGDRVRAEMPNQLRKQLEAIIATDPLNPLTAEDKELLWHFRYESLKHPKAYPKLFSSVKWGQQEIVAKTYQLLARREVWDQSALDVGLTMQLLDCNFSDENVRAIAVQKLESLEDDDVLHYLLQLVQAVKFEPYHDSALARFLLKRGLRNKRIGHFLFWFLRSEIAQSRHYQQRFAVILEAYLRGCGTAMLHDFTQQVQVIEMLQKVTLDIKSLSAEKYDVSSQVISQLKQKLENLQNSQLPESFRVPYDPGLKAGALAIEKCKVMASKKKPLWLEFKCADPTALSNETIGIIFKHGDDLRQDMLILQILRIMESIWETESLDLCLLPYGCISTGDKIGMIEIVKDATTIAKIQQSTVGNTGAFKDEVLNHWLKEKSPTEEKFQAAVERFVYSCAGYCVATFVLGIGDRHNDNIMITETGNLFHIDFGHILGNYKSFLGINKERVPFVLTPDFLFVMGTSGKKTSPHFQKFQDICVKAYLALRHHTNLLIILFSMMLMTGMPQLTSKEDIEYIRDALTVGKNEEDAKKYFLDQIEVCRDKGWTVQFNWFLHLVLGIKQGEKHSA

[30] = Oral bioavailability in Sprague-Dawley rat at 5 mg/kg dosed via gavage after 24 hrs by ESI-LC/MS/MS analysis; assay type: ADME, organism-based; conditions: in vivo
[31] = Volume of distribution at steady state in Beagle dog at 1 mg/kg administered as iv infusion for 30 mins and measured after 24 hrs by ESI-LC/MS/MS analysis; assay type: ADME, organism-based, Canis lupus familiaris; conditions: in vivo, read-out: Vdss
[32] = molecular target: Voltage-gated inwardly rectifying potassium channel KCNH2 (Homo sapiens, UniProt Q12809); test: Inhibition of human ERG; summary of the method: as §2
Sequence of Voltage-gated inwardly rectifying potassium channel KCNH2 (Q12809 whole entry, the tested form may be a part): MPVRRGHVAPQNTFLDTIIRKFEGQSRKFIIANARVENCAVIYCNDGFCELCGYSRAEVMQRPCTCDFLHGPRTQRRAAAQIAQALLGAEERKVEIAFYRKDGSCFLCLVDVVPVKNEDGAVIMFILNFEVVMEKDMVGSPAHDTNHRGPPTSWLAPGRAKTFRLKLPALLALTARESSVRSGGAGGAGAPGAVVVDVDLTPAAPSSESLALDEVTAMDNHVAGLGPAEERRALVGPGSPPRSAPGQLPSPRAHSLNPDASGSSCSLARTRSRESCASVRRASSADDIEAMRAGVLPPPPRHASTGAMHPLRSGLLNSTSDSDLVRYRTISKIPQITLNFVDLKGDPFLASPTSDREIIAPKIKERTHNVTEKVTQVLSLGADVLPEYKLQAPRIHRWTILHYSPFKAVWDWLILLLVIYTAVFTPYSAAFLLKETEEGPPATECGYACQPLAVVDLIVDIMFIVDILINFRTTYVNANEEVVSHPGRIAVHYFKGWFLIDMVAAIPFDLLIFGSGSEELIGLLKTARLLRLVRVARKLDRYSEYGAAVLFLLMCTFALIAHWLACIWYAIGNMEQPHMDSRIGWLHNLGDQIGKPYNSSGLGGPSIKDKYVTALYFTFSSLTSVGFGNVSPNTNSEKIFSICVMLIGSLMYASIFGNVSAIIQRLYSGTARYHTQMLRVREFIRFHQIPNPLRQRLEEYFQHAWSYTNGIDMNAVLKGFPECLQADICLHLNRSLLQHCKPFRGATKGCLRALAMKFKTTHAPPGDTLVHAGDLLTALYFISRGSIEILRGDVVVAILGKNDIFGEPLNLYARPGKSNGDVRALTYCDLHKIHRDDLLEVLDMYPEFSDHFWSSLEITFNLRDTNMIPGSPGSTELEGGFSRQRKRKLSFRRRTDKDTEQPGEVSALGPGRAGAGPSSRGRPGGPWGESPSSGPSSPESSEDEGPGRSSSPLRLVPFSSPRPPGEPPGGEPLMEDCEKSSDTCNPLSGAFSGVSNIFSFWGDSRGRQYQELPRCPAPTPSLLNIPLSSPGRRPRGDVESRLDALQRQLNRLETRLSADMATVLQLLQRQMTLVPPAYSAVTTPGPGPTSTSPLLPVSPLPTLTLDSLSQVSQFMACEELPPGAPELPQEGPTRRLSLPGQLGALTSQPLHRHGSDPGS

[33] = Volume of distribution at steady state in rhesus monkey at 1 mg/kg administered as iv infusion for 30 mins and measured after 24 hrs by ESI-LC/MS/MS analysis; assay type: ADME, organism-based, Macaca mulatta; conditions: in vivo, read-out: Vdss

MRT [1]: 5.2 h
fraction unbound at 24 h [4]: 0.16
clearance [6]: 4.17 mL/min/kg
IC50 (Cytochrome P450 3A4): 24 µM
Vd [7]: 2.5 L/kg
Papp A→B at 10 µM [8]: 22 ×10⁻⁶ cm/s
CLH at 1 µM [9]: 3.17 mL/min/kg
CLH ([9]; 250 min, 1 µM): 3 mL/min/kg
fraction unbound at 24 h [10]: 0.16
MRT [11]: 1.3 h
clearance [14]: 5.67 mL/min/kg
Vd [15]: 1.3 L/kg
clearance [16]: 32.8 mL/min/kg
Papp B→A at 10 µM [17]: 32 ×10⁻⁶ cm/s
EC50 [18]: 0.005 µM
half-life [19]: 4.4 h
EC50 [20]: 0.024 µM
half-life [21]: 1.2 h
bioavailability [22]: 35%
MRT [23]: 7.3 h
EC50 [25]: 0.012 µM
half-life [26]: 5.5 h
fraction unbound at 24 h [27]: 0.14
IC50 (CYP450): > 25 µM
IC50 [29]: 6.61 µM
bioavailability [30]: 53%
Vd [31]: 2.5 L/kg
Vd [33]: 2.6 L/kg
Structure (SMILES): Cc1nc2c(-c3nnc[nH]3)cc(-c3ccnc(C#N)c3)cc2n1-c1ccnc2c(F)ccc(F)c12
Activity [2]: Toxic
Activity [3]: Toxic
Activity [5]: Toxic
Activity [12]: Non-Toxic
Activity [13]: Toxic
Activity [24]: Toxic
Activity [28]: Toxic
IC50 [32]: > 25 µM
